The target of test [1] is T1, Cholecystokinin receptor type A (Rattus norvegicus, UniProt P30551).
T1 sequence (P30551 whole entry): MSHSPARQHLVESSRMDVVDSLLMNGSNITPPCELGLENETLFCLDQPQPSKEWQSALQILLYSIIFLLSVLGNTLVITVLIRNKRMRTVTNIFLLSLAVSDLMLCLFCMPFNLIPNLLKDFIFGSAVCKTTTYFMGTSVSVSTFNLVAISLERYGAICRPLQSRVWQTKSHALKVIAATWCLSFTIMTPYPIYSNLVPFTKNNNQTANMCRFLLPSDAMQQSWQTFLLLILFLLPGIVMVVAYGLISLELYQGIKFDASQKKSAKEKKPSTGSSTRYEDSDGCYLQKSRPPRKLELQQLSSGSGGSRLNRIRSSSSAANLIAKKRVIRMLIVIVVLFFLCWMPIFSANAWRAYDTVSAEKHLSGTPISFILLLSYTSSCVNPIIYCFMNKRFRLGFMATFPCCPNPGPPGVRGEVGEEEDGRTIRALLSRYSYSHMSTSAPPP
The experiment in a line: Inhibition of [125I]BH-CCK-8 binding to Cholecystokinin type A receptor of rat pancreatic tissue. In a few lines: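 Sprague–Dawley rat pancreas homogenized in 50 mM Tris pH 8.0 at 4 °C; washed membranes in 5 mM Tris (pH 7.4) with 5 mM MgCl2, 5 mM DTT, 2 mg/mL BSA, 0.14 mg/mL bacitracin.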

In test [2] the target is T2, Gastrin/cholecystokinin type B receptor (Rattus norvegicus, UniProt P30553).
T2 sequence (P30553 whole entry): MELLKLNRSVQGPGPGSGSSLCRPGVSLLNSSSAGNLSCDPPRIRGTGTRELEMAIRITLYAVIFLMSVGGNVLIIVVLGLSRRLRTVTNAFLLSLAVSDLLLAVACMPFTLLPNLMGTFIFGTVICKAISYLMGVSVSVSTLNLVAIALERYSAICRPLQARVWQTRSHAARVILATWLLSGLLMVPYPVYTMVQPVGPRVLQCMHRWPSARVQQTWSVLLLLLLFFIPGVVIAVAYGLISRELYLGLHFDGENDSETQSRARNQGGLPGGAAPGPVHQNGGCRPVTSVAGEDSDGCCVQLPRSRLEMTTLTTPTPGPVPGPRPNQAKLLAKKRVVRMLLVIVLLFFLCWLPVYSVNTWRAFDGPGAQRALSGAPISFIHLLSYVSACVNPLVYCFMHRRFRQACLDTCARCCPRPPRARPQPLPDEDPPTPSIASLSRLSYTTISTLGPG
The experiment in a line: Binding affinity towards Cholecystokinin type B receptor in rat cortex synaptosomes using [125I]BH-CCK-8 as radioligand. The class given is subcellular, Brain.

Test [3] relates to Rattus norvegicus. The experiment in a line: Ability of intraperitoneally administered compound, to inhibit food intake was measured 3 hr after feeding the rats. The format is functional. To be noted: ip. A digest of the protocol:
(§1)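 Male Sprague–Dawley rats (300–400 g), individually caged, 12 h light/dark cycle, trained ≥14 days to eat powdered chow during first 3 h of dark. Peptide or saline given ip in 0.5 mL 0.9% saline (pH 7.0–8.0) 10 min before food; cumulative intake read at 0.5 and 3 h in same experiment. Five doses, 10 rats/dose; ED50 by logistic fit.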

Test [4] has as its system Rattus norvegicus. In words: Ability of intraperitoneally administered compound, to inhibit food intake was measured 0.5 hr after feeding the rats. To be noted: ip. The class given is functional. A digest of the protocol:
as §1

Broadly, the Ki is the equilibrium dissociation constant of an inhibitor or competing ligand from its target. The low end stands for tighter binding, the high end for weaker binding.

*1 amine or outer side, *2 acyl side, *3 side chain or, on linkers, in order; H or OH if unused. Where a SMILES comes first, the peptide text is derived from it. Side-chain parts run from the residue outwards. [ ]: non-standard residue; d: D form. The star is where a group is joined. NMeF = CN[C@@H](Cc1ccccc1)C(=O)O; NMeD = CN[C@@H](CC(=O)O)C(=O)O; NH(2-Me-phenyl) = Cc1ccccc1N*; X3 = O=C(/C=C/c1ccc(O)cc1)*; Nle = CCCC[C@H](N)C(=O)O; X1 = O=C(Cc1ccc(O)cc1)*; Boc = CC(C)(C)OC(=O)*; CO = O=C([*:1])[*:2]

In test [1], `CCCC[C@H](NC(=O)Cc1ccc(O)cc1)C(=O)NCC(=O)N[C@@H](Cc1c[nH]c2ccccc12)C(=O)N[C@@H](CCCC)C(=O)N[C@@H](CC(=O)O)C(=O)N(C)[C@@H](Cc1ccccc1)C(N)=O` (X1-[Nle]GW[Nle]D[NMeF]-NH2) had an inhibition constant Ki of 51 nM.

On to `CCCC[C@H](NC(=O)Cc1ccc(O)cc1)C(=O)NCC(=O)N[C@@H](Cc1c[nH]c2ccccc12)C(=O)N[C@@H](CCCC)C(=O)N(C)[C@@H](CC(=O)O)C(=O)N[C@@H](Cc1ccccc1)C(N)=O` (X1-[Nle]GW[Nle][NMeD]F-NH2), for which the inhibitory constant (Ki) in test [1] came to 4.2 nM; in test [2], 960 nM. Moreover, the ED50 is 13 µg/kg in the test with Rattus norvegicus [3] and 3.8 µg/kg with Rattus norvegicus [4].

In test [1], `Cc1ccccc1NC(=O)NCCCC[C@H](NC(=O)[C@H](Cc1c[nH]c2ccccc12)NC(=O)OC(C)(C)C)C(=O)N[C@@H](CC(=O)O)C(=O)N(C)[C@@H](Cc1ccccc1)C(N)=O` yielded a Ki of 0.3 nM. The ED50 came to 3.2 µg/kg in the test on Rattus norvegicus [3] and 0.9 µg/kg in the test with Rattus norvegicus [4].

Turning to `CCCC[C@H](NC(=O)Cc1ccc(O)cc1)C(=O)NCC(=O)N[C@@H](Cc1c[nH]c2ccccc12)C(=O)N[C@@H](CCCCNC(=O)/C=C/c1ccc(O)cc1)C(=O)N[C@@H](CC(=O)O)C(=O)N(C)[C@@H](Cc1ccccc1)C(N)=O` (X1-[Nle]GWK(X3)D[NMeF]-NH2), the values for the Ki in test [1] and in test [2] were 3.4 nM and 36 nM, respectively.

Molecule `Cc1ccccc1NC(=O)NCCCC[C@H](NC(=O)[C@H](Cc1c[nH]c2ccccc12)NC(=O)OC(C)(C)C)C(=O)N[C@H](CC(=O)O)C(=O)N(C)[C@@H](Cc1ccccc1)C(N)=O` returned an inhibition constant Ki in test [1] of 0.53 nM.

Turning to `CSCC[C@H](NC(=O)Cc1ccc(OS(=O)(=O)O)cc1)C(=O)NCC(=O)N[C@@H](Cc1c[nH]c2ccccc12)C(=O)N[C@@H](CCSC)C(=O)N[C@@H](CC(=O)O)C(=O)N(C)[C@@H](Cc1ccccc1)C(N)=O`, the Ki stood at 0.98 nM in test [1] and 84 nM in test [2].

With `Cc1ccccc1NC(=O)NCCCC[C@H](NC(=O)[C@H](Cc1c[nH]c2ccccc12)NC(=O)OC(C)(C)C)C(=O)N[C@@H](CC(=O)O)C(=O)N[C@@H](Cc1ccccc1)C(N)=O` (Boc-WK([CO-NH(2-Me-phenyl)])DF-NH2), the affinity in test [1] corresponds to a Ki of 8.1 nM.

The values are drawn from ChEMBL document CHEMBL1133743, “CCK peptides with combined features of hexa- and tetrapeptide CCK-A agonists” (J Med Chem, 2000).
